PP5 primary: PP5 phosphatase inhibitors, primary screen, biochemical, fluorescence; Serine/threonine-protein phosphatase 5 (Homo sapiens), P53041; purified PP5c, OMFP substrate fluorescence; inhibition, % at 6.7 µM; 320,000 tested, 0.18% active; AID 1987, 2009;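 active means inhibition above the campaign's mean inhibition across all tested compounds plus 3 SD, cut at about 9.5% in these data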;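 further: 0% = DMSO only and 100% = 100 µM cantharidin control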
Target sequence (P53041 whole entry, looked up): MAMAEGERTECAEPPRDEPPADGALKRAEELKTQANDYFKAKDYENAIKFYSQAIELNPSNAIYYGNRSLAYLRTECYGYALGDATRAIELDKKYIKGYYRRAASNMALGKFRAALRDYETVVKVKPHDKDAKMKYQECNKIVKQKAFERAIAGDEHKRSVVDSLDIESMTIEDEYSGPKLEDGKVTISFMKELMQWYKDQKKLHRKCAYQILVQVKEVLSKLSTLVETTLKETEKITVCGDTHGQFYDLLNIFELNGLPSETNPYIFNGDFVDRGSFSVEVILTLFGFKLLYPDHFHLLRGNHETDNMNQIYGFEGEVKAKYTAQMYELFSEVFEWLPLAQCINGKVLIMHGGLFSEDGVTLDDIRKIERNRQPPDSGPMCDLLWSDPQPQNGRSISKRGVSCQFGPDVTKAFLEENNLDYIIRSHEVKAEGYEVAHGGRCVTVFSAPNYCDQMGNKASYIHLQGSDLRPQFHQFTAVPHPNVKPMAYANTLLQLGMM
HCV core dimer: inhibitors of HCV core protein dimerization, primary screen, biochemical, TR-FRET, high-throughput | 300,000 tested, 0.33% active | AID 1899, 2009 | TR-FRET GST/Flag-core106 dimerization, 1536-well | inhibition, % at 5 µM;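 active means inhibition above the mean of all tested compounds plus 3 SD, set per screening campaign, cut at about 45% in these data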
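Material: GST/Flag-tagged HCV core106 proteins. Incubation: 4 h, 22.5 °C incubation. Read-out basis: inhibition (%) from 671 over 617 nm ratio. Measured by: TR-FRET, excitation 340 nm, emission 617 and 671 nm.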
PP1 inh: PP1-alpha phosphatase inhibitors, primary screen, counter-screen for PP5 inhibitor project, biochemical, fluorescence, OMFP substrate, single point; purified PP1alpha; inhibition, % at 6.7 µM; 320,000 tested, 0.9% active; AID 2235, 2010;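 active means inhibition above the mean inhibition of all tested compounds plus 3 SD, computed separately for each screening campaign, cut at about 15% in these data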
EBNA-1 inh: EBNA-1 DNA-binding inhibitors, primary screen, biochemical, fluorescence polarization; inhibition, % at 14.8 µM; 300,000 tested, 0.34% active; in the data active means inhibition above about 28%
ZTA DNA inh: blocks Epstein-Barr virus ZTA, an EBNA-1 counter-screen; 320,000 tested, 0.15% active; P03206; ZTA-DNA binding, fluorescence polarization; inhibition, % at 11 µM; AID 2234; in the data active means inhibition above about 33%
The depositor's hits bear a star; x = not tested or not shown; ! = a repeat was not active. Rows were chosen to be rich in hits. Some 1.7% of all compounds tested hit in one or more screens of this group.

SMILES	PP5 primary	HCV core dimer	PP1 inh	EBNA-1 inh	ZTA DNA inh
Nc1nonc1-n1nnc(C(=O)N/N=C/c2cccc(Cl)c2)c1-c1cccs1	10	4	4	-14	-13
O=C(O)c1cccnc1SC1CC(=O)N(c2ccc(OC(F)F)cc2)C1=O (stereo not given)	4	6	16*	4	7
O=C1OC(Nc2ccc(Br)cn2)c2ccccc21 (stereo not given)	1	-8	-3	4	6
Cc1c(O)cccc1C(=O)N[C@@H](CSc1ccccc1)[C@H](O)CN1C[C@H]2CCCC[C@H]2C[C@H]1C(=O)NC(C)(C)C	3	13	17*!	14	14
O=C1/C(=C/c2ccc(F)cc2)SC(=S)N1CC(=O)N1CCCCC1c1cccnc1 (stereo not given)	1	32	16*	3	-2
COc1ccc(NS(=O)(=O)c2cccc(C(=O)NNC(=O)c3ccc(O)c(Cl)c3)c2)cc1	1	x	2	x	-11
COc1ccc(C2NCCc3c2[nH]c2ccccc32)cc1COc1ccc(F)cc1 (stereo not given)	4	-17	17*	9	7
O=C1C(=Cc2cccn2-c2ccc(O)cc2)C(=O)c2ccccc21	0	61*	3	25	0
O=C(COC(=O)CCOc1ccccc1)NCc1ccco1	1	62*	-3	9	-9
COc1cc(C2c3c(-c4cc(Cl)c(C)cc4O)n[nH]c3C(=O)N2Cc2cccnc2)ccc1O (stereo not given)	4	7	10	-5	-14
COC(=O)c1ccc(C(=O)OC)c(NC(=S)N2CCN(c3ccccn3)CC2)c1	1	-3	-2	1	-10
O=C(Nc1ccccc1-c1ccccc1)C(=O)Nc1ccccc1-c1ccccc1	0	-11	0	0	-18
N#CC1=C(N)Oc2c(oc(CO)cc2=O)C1c1ccsc1 (stereo not given)	5	6	-1	-3	10
NC(=O)CC(NC(=O)Cc1cccc2ccccc12)c1ccc(NCC2CC2)c([N+](=O)[O-])c1 (stereo not given)	0	2	-1	8	2
N#Cc1c(N2CCN(C(=O)c3ccccc3)CC2)nc(-c2ccccc2)c2c1CCCC2	1	24	16*	-11	-21
Cc1ccc2nc3sc(C(=O)NCc4ccco4)c(N)c3cc2c1	2	53*	2	-6	-10
O=C(N/N=C/c1ccc(Cl)cc1)c1cc(-c2cccnc2)nc2ccccc12	2	6	17*	-3	9
COc1ccc(-c2cc(C(=O)NCC(c3ccccc3)N(C)C)c3ccccc3n2)cc1OC (stereo not given)	1	5	0	7	5
CCN(CC(=O)NCc1ccc(Cl)cc1)C(=O)c1cc2ccccc2o1	-1	4	-4	1	2
COc1ccc(N(Cc2ccccc2)S(=O)(=O)c2cc(C(=O)O)ccc2Cl)cc1	1	9	-2	3	-4
NC(=NCCc1ccccc1)NS(=O)(=O)c1ccccc1F	-1	0	-1	-8	1
NNC(=O)[C@H](Cc1ccccc1)NC(=O)NCCc1ccccc1	0	2	0	7	-8
O=C(O)CCCN1C(=O)/C(=C/C=C/c2ccco2)SC1=S	2	75*	24*	45*	88*
NC(=O)c1cc[n+](CC2=C(C(=O)O)N3C(=O)[C@@H](NC(=O)C(c4ccccc4)S(=O)(=O)[O-])[C@H]3SC2)cc1 (stereo not given in full)	0	11	5	6	35*
Nc1ccc(Br)c2c1C(=O)c1ccccc1C2=O	6	-18	3	-9	-8
SMILES	PP5 primary	HCV core dimer	PP1 inh	EBNA-1 inh	ZTA DNA inh
COc1cnc(-c2ccccn2)nc1N(C)C	2	-1	4	-5	-3
COc1c(C(CC(C)C)OC(C)=O)ccc2c1C(=O)OCc1cc(C)cc(O)c1O2 (stereo not given)	7	3	-1	5	17
CCCCNC(=O)c1ccc2nc(-c3ccco3)c(-c3ccco3)nc2c1	1	50*	7	3	3
N#C/C(=C\c1cn(CCOc2ccccc2)c2ccccc12)C(=O)NCc1cccs1	2	9	2	37*	-5
Cc1ccc2c(c1)C1C=CCC1C(C(=O)O)N2 (stereo not given)	0	94*	20*	45*	28
O=C(CSc1nnc(-c2ccco2)o1)c1ccccc1	1	23	3	4	-2
O=S(=O)(Cc1ccccc1)Cc1cnc(Cl)s1	1	-6	1	-3	-12
COc1cc(NC(=O)c2ccco2)c(C(=O)OCC(=O)c2c[nH]c3ccccc23)cc1OC	4	15	15	7	2
CC(C)N(C(=O)CSc1ccc(S(=O)(=O)N2CCCCC2)cn1)c1ccccc1	5	x	2	x	-8
COc1cc(OC)c(-c2c3cc(O)c(=O)cc-3oc3cc(O)c(O)cc23)cc1OC	-12	-18	-7	5	19
CC(Oc1ccc(Cl)cc1Cl)C(=O)NC1=NN(c2ccccc2)C(=O)C1 (stereo not given)	4	20	17*	-9	4
Cc1cc(O)c(C(=O)/C=C/c2ccc(Cl)cc2)c(=O)o1	-9	5	17*	-20	-12
O=C(C1CCC(=O)N(C2CC2)C1)N(CCO)Cc1ccccc1 (stereo not given)	1	6	-4	-8	-6
CC(Sc1cnc2ccccc2n1)C(=O)O (stereo not given)	-2	6	18*	-6	-2
COc1ccc(/C=C2\Oc3cc(OCC(N)=O)ccc3C2=O)cc1OC	2	0	0	18	12
CCOC(=O)c1c(NC(=O)Cn2cnc3scc(-c4ccc(C)cc4)c3c2=O)sc(C)c1C	1	32	16*	5	-17
O=C(O)c1cccc(CSc2nc(-c3ccc(Cl)cc3)cc(C(F)(F)F)n2)c1	6	19	17*	0	1
COC(=O)Cn1c(=NC(=O)c2sc3ccccc3c2Cl)sc2cc(S(N)(=O)=O)ccc21	-1	5	26*	2	19
C#CCOCCOCCOCCNc1nc(N2CCN(C(=O)CCCCCCCCCCNC(=O)[C@H](CCCCN)n3cc(CCCC(=O)O)nn3)CC2)nc(N2CCN(C(=O)CCCCCCCCCCNC(=O)[C@H](CCCCN)n3cc(CCCC(=O)O)nn3)CC2)n1	-2	3	1	5	-3
CN1/C(=C\C(=O)c2ccco2)C(C)(C)c2ccccc21	0	4	-3	39*	147*
COC(=O)C1=C(N)c2c(F)cccc2C1(C#N)c1ccc(F)cc1 (stereo not given)	3	6	-1	-14	-5
CC1=C(C(=O)OCc2ccccc2)C(c2ccc(-c3ccccc3)cc2)NC(=O)N1CCCC(=O)O (stereo not given)	-2	21	5	7	15
